Reference: PMC8114230 (Inorganic chemistry, 2020)
Values joined by “and” are separate entries in the source; they are usually repeats but may differ in a detail not shown here. Equal entries are not always repeated. “Also recorded” adds a separate entry of the source. Where two headings read alike, the source gives them in different places. Marks after values point to notes of the source that are not given here.

What was measured:
HeLa cells [1] = assay: Intracellular luminescence by confocal fluorescence microscopy; format: cell-based; settings: 10 μM, 2 h
Outline: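 HeLa cells were kept in DMEM with 10% FBS at 37 °C and 5% CO2. 1 × 10^5 cells were seeded on glass-bottom dishes, and after 24 h they were exposed to the test compound (10 μM in DMEM) for 2 h. Cells were then washed with PBS and imaged in HEPES imaging buffer, pH 7.4. Confocal excitation was 405 nm with 410–550 nm emission. Corrected total cell fluorescence was averaged over at least ten cells.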

[2] = PBS pH 7.4; cited from earlier work
Maximum tolerated dose = format: in vivo; settings: injections in mice
Biodistribution in mice = format: in vivo; settings: BALB/c mice
Outline: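 Female BALB/c mice, 6 weeks old, received a 99mTc tricarbonyl isonitrile analogue (51–104 μCi) with the Re test compound (0.2 μmol; 10 μmol/kg) together through a tail vein catheter in 10% EtOH/saline. Animals were killed at 1, 2 and 4 h, and blood (cardiac puncture), organs, muscle, femur and urine were collected. For Re, tissues were digested in nitric acid for 20 h at 25 °C and measured by ICP-OES with a 20 ppm Tb internal standard. Results were expressed as %ID/g.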

HeLa cells [3] = assay: Thioflavin T; format: cell-based; settings: 10 μM, 30 min post-treatment
Outline: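 About 1 × 10^5 HeLa cells were seeded on glass-bottom dishes. After 24 h they were loaded with 5 μM ThT for 2 h, washed, and given fresh medium. Test compound (10 μM) was added in imaging buffer. Confocal images were taken at 0 and 30 min (ex 405 nm, em 410–550 nm). Corrected total cell fluorescence was computed as integrated density minus cell area × mean background.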

CHOP = CHOP expression Western blot; format: cell-based; settings: HeLa cells, 10 μM, 24 h
Outline: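 HeLa cells were exposed for 24 h to 10 μM test compound or DMSO vehicle. Lysis was in TBS (pH 7.5) with 1% Triton X-100, DNase and protease inhibitors, on ice 30 min. Samples were run on SDS-PAGE and blotted to PVDF. Blocking was 5% BSA/0.1% Tween-20. Anti-CHOP was applied overnight at 4 °C, then HRP secondary 1 h at room temperature. Detection was by ECL, with β-actin as loading control.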

[4] = Luminescence lifetime measurements in PBS; format: physicochemical; settings: for luminescence lifetime τN2: nitrogen-saturated PBS (pH 7.4); for luminescence lifetime τ: air-equilibrated PBS, 10 μM
Outline: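 Test compound was measured at 10 μM in PBS. Time-resolved photon counts were collected in 40 ns bins and fitted to a standard exponential decay. For deoxygenated samples, nitrogen was bubbled through the PBS solution for 20 min before measurement.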

[5] = air-equilibrated PBS; cited from earlier work
[6] = Solubility in water or PBS; format: physicochemical
[7] = a week in aqueous solution, even in the presence of glutathione; cited from earlier work
HeLa cells [8] = assay: Puromycin incorporation assay; format: cell-based; settings: 10 μM, 2 h, then puromycin
Outline: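 HeLa cells were exposed for 2 h to 10 μM test compound or DMSO vehicle. Puromycin (10 μM) was then added, and cells were harvested 10 min later. Lysis was in TBS/1% Triton X-100. Samples were run on SDS-PAGE and blotted to PVDF, with blocking in 5% milk/0.1% Tween-20. Anti-puromycin was applied overnight at 4 °C, then HRP secondary 1 h at room temperature. Detection was by ECL, normalised to β-actin.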

[9] = tested on: A2780 ovarian cancer xenografts; assay: In vivo tumor growth inhibition, A2780 ovarian cancer xenografts; parameters: species or system NSG mice
Outline: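 NSG mice, about 7 weeks old, received A2780 tumour fragments from propagation mice implanted subcutaneously in the left flank. Groups of at least five were treated once tumours exceeded 100 mm3. Dosing was tail-vein injection twice weekly with vehicle (20% DMSO/PBS) or 5, 10 or 20 mg/kg test compound. Body weight and caliper tumour volume were tracked blinded over 27 days. Endpoints were a dimension >30 mm or burden […]; survival was compared with vehicle.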

[10] = Cyclic voltammetry in acetonitrile; format: physicochemical; settings: 0.10 M TBAP, irreversible reduction peak
HeLa cells [11] = settings: MTT assay; cited from earlier work
[12] = Emission spectra and emission quantum yield in PBS; format: physicochemical; settings: PBS pH 7.4, ≤1% DMSO, air-equilibrated; for emission quantum yield Φ: relative to quinine sulfate
Outline: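 Spectra were taken in PBS pH 7.4 with ≤1% DMSO. Quantum yield was set relative to quinine sulfate (Φ = 0.52, 0.5 M H2SO4), cross-checked against harmaline (Φ = 0.32, 0.05 M H2SO4). Excitation was 350 nm, keeping absorbance below 0.1. At least five concentrations of sample and standard were measured. Absorbance at 350 nm was plotted against integrated emission.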

HeLa cells [13] = assay: MTT cytotoxicity assay in HeLa cells; format: cell-based; settings: 48 h incubation
Outline: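 HeLa cells were grown in DMEM with 10% FBS at 37 °C, 5% CO2. Cells were seeded at 4000/well and rested 24 h, then medium was replaced with test-compound dilutions for 48 h. Stocks were in PBS or DMSO. MTT (1 mg/mL in DMEM) was added for 4 h. Formazan was dissolved in 8:1 DMSO/pH 10 glycine buffer and read at 570 nm. Viability was normalised to untreated wells: three independent experiments, six replicates per concentration.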

HeLa cells [14] = assay: Mitochondria morphology; format: cell-based; settings: 10 μM, up to 30 min
Outline: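 HeLa cells were loaded with MitoTracker Red FM and Hoechst 33342 for 30 min, then washed. At the microscope, test compound was added to 10 μM final in HEPES imaging buffer (pH 7.4). Confocal images were taken every 2 min up to 30 min: MitoTracker ex 561/em 630–700 nm, Hoechst ex 405/em 410–550 nm. Individual mitochondria were counted in ImageJ at 0, 14 and 30 min, alongside untreated cells.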

[15] = tail vein injection, 0.2 μmol Re / ~100 μCi 99mTc

Row | Compound | increase in ThT fluorescence (HeLa cells [3]) | CHOP expression (CHOP) | luminescence lifetime τN2 [4] [μs] | inhibition of protein synthesis (puromycin incorporation) (HeLa cells [8]) | Epc [10] [V vs SCE] | emission maximum λ [12] [nm] | emission quantum yield Φ [12] | IC50 (HeLa cells [13]) | luminescence lifetime τ [4] [μs] | also measured
1 | Cc1ccc2ccc3ccc(C)nc3c2n1.O=S(=O)([O-])C(F)(F)F.[C-]#[N+]c1ccc(C)cc1.[C-]#[O+].[C-]#[O+].[C-]#[O+].[Re+] [TRIP-1a, fac-[Re(CO)3(dmphen)(ptolICN)]OTf] | ≥ 2 fold | induce CHOP expression | 3.5 | most efficient inhibition of protein synthesis | −1.25 | – | – | – | – | intracellular localization pattern (HeLa cells [1]): primarily localized around the nucleus in a punctate pattern; emission maximum λ [2]: 505 nm; emission quantum yield Φ [2]: 3.1 ± 0.3%; maximum tolerated dose, no obvious sign of distress (Maximum tolerated dose): ≥ 40 mg/kg; rhenium content in blood, muscle and bone (Biodistribution in mice; ICP-OES): below detectable levels; heart and lung accumulation (Biodistribution in mice; [15]): accumulate in the heart and lungs; kidney uptake (Biodistribution in mice; [15]): large; liver uptake (Biodistribution in mice; [15]): moderate; spleen uptake (Biodistribution in mice; [15]): taken up to a much higher extent in this organ compared to TTIP; luminescence lifetime τ [5]: 1.1^c μs; solubility [6]: up to 2 mM; degradation in aqueous solution [7]: no measurable degradation; effect on tumor growth rate ([9]; 5 mg/kg i.v. twice weekly, 20% DMSO/PBS): no effect on tumor growth rate; effect on tumor growth rate ([9]; 10 mg/kg i.v. twice weekly, 20% DMSO/PBS): no effect on tumor growth rate; effect on tumor growth ([9]; 20 mg/kg i.v. twice weekly, 20% DMSO/PBS): inhibit tumor growth; also recorded: significantly inhibits tumor growth; prolongation of survival relative to the control group ([9]; 20 mg/kg twice weekly): 150%; average tumor volume relative to the vehicle-treated group ([9]; 20 mg/kg, days 10 to 20 after beginning treatment): less than half; side effects / body weight changes ([9]; highest concentrations of TRIP-1a, tumor-bearing NSG mice): minimal body weight changes; local reaction on administration ([9]; i.v. formulation in 20% DMSO/PBS): severe local inflammation; IC50 (HeLa cells [11]): 1.4 ± 0.2 µM
2 | Cc1ccc(N=[C]=[Re+]2(=[C]=O)(=[C]=O)(=[C]=O)[N]3C=CC=c4ccc5c(c43)[N]2C=CC=5)cc1.O=S(=O)([O-])C(F)(F)F [TRIP-2a, fac-[Re(CO)3(phen)(ptolICN)]OTf] | – | – | 10.9 | – | −1.18 | 512 | 5.3 ± 0.4% | 5.8 ± 0.5 µM | 1.8 | –
3 | O=S(=O)([O-])C(F)(F)F.[C-]#[N+]c1ccc(C)cc1.[C-]#[O+].[C-]#[O+].[C-]#[O+].[Re+].c1ccc(-c2ccccn2)nc1 [TRIP-3a, fac-[Re(CO)3(bpy)(ptolICN)]OTf] | – | – | 1.0 | not effective translation inhibitors | −1.18 | 523 | 6.3 ± 0.2% | 27.5 ± 0.6 µM | 0.7 | change in mitochondrial morphology (mitochondrial fission) (HeLa cells [14]): did not give rise to any changes in mitochondrial morphology
4 | N.N.[Cl][Pt][Cl] [cisplatin, reference compound] | – | – | – | – | – | – | – | – | – | IC50 (HeLa cells [11]): 6.6 ± 0.7 µM
5 | fac-[Re(CO)3(CF3bpy)(ptolICN)]OTf [TRIP-6a] | unable to change the ThT fluorescence levels relative to untreated cells | except for the least cytotoxic compound TRIP-6a | 0.1 | not effective translation inhibitors | – | 584 | 0.8% and 0.8 ± 0.1% | 53 µM and 53.1 µM | 0.1 | change in mitochondrial morphology (mitochondrial fission) (HeLa cells [14]): did not give rise to any changes in mitochondrial morphology
6 | fac-[Re(CO)3(dmbpy)(ptolICN)]OTf [TRIP-4a] | – | – | 1.3 | – | −1.30 | 516 | 6.7 ± 0.1% | 7.6 ± 0.3 µM | 0.8 | –
7 | fac-[Re(CO)3(dmobpy)(ptolICN)]OTf [TRIP-5a] | – | – | 0.7 | – | −1.33 | 525 | 3.9 ± 0.3% | 8.4 ± 1.9 µM | 0.4 | –
8 | fac-[Re(CO)3(tbutylbpy)(ptolICN)]OTf [TRIP-7a] | ≥ 2 fold | induce CHOP expression | 1.6 | most efficient inhibition of protein synthesis | −1.30 | 518 | 7.7 ± 0.2% | 1.2 ± 0.5 µM | 0.7 | intracellular localization pattern (HeLa cells [1]): distributed evenly throughout the cytoplasm
